Test results as given in ChEMBL document CHEMBL2146421, “Synthesis and anticonvulsant activity of some new thiazolo[3,2-a][1,3]diazepine, benzo[d]thiazolo[5,2-a][12,6]diazepine and benzo[d]oxazolo[5,2-a][12,6]diazepine analogues” (Eur J Med Chem, 2011).

Experiments:
[1] = system: Mus musculus; assay: Anticonvulsant activity in Swiss albino mouse assessed as protection against pentylenetetrazole-induced convulsion at 1.5 mmol/kg, ip treated after 30 mins of pentylenetetrazole measured for 30 mins; type: functional
[2] = system: Mus musculus; assay: Neurotoxicity in Swiss albino mouse assessed as inability to climb up backwards in a glass tube within 30 seconds at 1.5 mmol/kg, ip measured after 15 and 25 mins by Chimney test; type: toxicity, organism-based; details: in vivo
In short: (§1)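 Chimney test: 15 and 25 min after i.p. dosing (3.0, 1.5, 0.75, 0.375 mmol/kg), inability of mice to climb backwards up a glass tube 25 cm long, 3 cm inner diameter, within 30 s recorded as neurological deficit.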

[3] = system: Mus musculus; assay: Neurotoxicity in Swiss albino mouse assessed as effect on motor activity at 1.5 mmol/kg, ip after 30 mins; type: toxicity, organism-based; details: in vivo, 0.5 h
In short: (§2)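 Motor activity measured with an activity meter at 0 and 30 min after i.p. dosing, zero time taken as 100%.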

[4] = system: Mus musculus; assay: Hypnotic activity in Swiss albino mouse assessed as righting reflex at 1.5 mmol/kg, ip; type: ADME, organism-based; details: in vivo
[5] = Toxicity in Swiss albino mouse assessed as mortality at 1.5 mmol/kg, ip measured 7 to 11 mins before pentylenetetrazole challenge; type: organism-based; details: in vivo, read-out: Activity
In short: (§3)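 Compounds given i.p. at 3.0, 1.5, 0.75 and 0.375 mmol/kg to 6 mice per compound. Deaths occurring before the PTZ injection were recorded. PTZ (83 mg/kg s.c.) followed 30 min after compound dosing.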

[6] = system: Mus musculus; assay: Anticonvulsant activity in Swiss albino mouse assessed as protection against pentylenetetrazole-induced convulsion at 0.75 mmol/kg, ip treated after 30 mins of pentylenetetrazole measured for 30 mins; type: functional
[7] = system: Mus musculus; assay: Anticonvulsant activity in Swiss albino mouse assessed as protection against pentylenetetrazole-induced convulsion at 0.375 mmol/kg, ip treated after 30 mins of pentylenetetrazole measured for 30 mins; type: functional
[8] = system: Mus musculus; assay: Neurotoxicity in Swiss albino mouse assessed as inability to climb up backwards in a glass tube within 30 seconds at 0.75 mmol/kg, ip measured after 15 and 25 mins by Chimney test; type: toxicity, organism-based; details: in vivo; in short: as §1
[9] = system: Mus musculus; assay: Neurotoxicity in Swiss albino mouse assessed as inability to climb up backwards in a glass tube within 30 seconds at 0.375 mmol/kg, ip measured after 15 and 25 mins by Chimney test; type: toxicity, organism-based; details: in vivo; in short: as §1
[10] = system: Mus musculus; assay: Neurotoxicity in Swiss albino mouse assessed as effect on motor activity at 0.75 mmol/kg, ip after 30 mins; type: toxicity, organism-based; details: in vivo, 0.5 h; in short: as §2
[11] = system: Mus musculus; assay: Neurotoxicity in Swiss albino mouse assessed as effect on motor activity at 0.375 mmol/kg, ip after 30 mins; type: toxicity, organism-based; details: in vivo, 0.5 h; in short: as §2
[12] = system: Mus musculus; assay: Hypnotic activity in Swiss albino mouse assessed as righting reflex at 0.75 mmol/kg, ip; type: ADME, organism-based; details: in vivo
[13] = system: Mus musculus; assay: Hypnotic activity in Swiss albino mouse assessed as righting reflex at 0.375 mmol/kg, ip; type: ADME, organism-based; details: in vivo
[14] = Toxicity in Swiss albino mouse assessed as mortality at 0.75 mmol/kg, ip measured 7 to 11 mins before pentylenetetrazole challenge; type: organism-based; details: in vivo, read-out: Activity; in short: as §3
[15] = Toxicity in Swiss albino mouse assessed as mortality at 0.375 mmol/kg, ip measured 7 to 11 mins before pentylenetetrazole challenge; type: organism-based; details: in vivo, read-out: Activity; in short: as §3
[16] = system: Mus musculus; assay: Neurotoxicity in Swiss albino mouse assessed as inability to climb up backwards in a glass tube within 30 seconds at 3 mmol/kg, ip measured after 15 and 25 mins by Chimney test; type: toxicity, organism-based; details: in vivo; in short: as §1
[17] = system: Mus musculus; assay: Anticonvulsant activity in Swiss albino mouse assessed as protection against pentylenetetrazole-induced convulsion at 3 mmol/kg, ip treated after 30 mins of pentylenetetrazole measured for 30 mins; type: functional
[18] = system: Mus musculus; assay: Anticonvulsant activity in Swiss albino mouse assessed as protection against maximal electroshock-induced convulsion at 3.0 mmol/kg, ip […]; type: functional
In short: (§4)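 Test agent given i.p. to mice; 30 min later electric shock applied through the ears, animals released immediately to observe maximal seizure; percentage protected recorded (10 animals per dose in dose-response runs).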

[19] = system: Mus musculus; assay: Anticonvulsant activity in Swiss albino mouse assessed as protection against maximal electroshock-induced convulsion at 1.5 mmol/kg, ip […]; type: functional
In short: (§5)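 Test compound given i.p. to mice; 30 min later, electric shock was applied through the ears while the mice were hand-restrained. The mice were then released to observe the maximal seizure. Each dose was tested in 10 animals and the percentage protected was recorded.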

[20] = system: Mus musculus; assay: Anticonvulsant activity in Swiss albino mouse assessed as protection against maximal electroshock-induced convulsion at 0.75 mmol/kg, ip […]; type: functional; in short: as §4
[21] = system: Mus musculus; assay: Anticonvulsant activity in Swiss albino mouse assessed as protection against maximal electroshock-induced convulsion at 0.37 mmol/kg, ip […]; type: functional; in short: as §5
[22] = system: Mus musculus; assay: Anticonvulsant activity in Swiss albino mouse assessed as protection against picrotoxin-induced convulsion at 1.5 mmol/kg, ip […] measured for 30 mins; type: functional
In short: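 Test compound given i.p.; 30 min later, picrotoxin 3.15 mg/kg s.c. was injected. Picrotoxin was freshly dissolved in 1 ml warmed 0.1 N HCl and made up with 0.9% NaCl. Each dose was tested in 10 animals and the percentage of mice protected from clonic convulsions was recorded.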

[23] = system: Mus musculus; assay: Anticonvulsant activity in Swiss albino mouse assessed as protection against bicuculline-induced convulsion at 3.0 mmol/kg, ip […] measured for 30 mins; type: functional
In short: (§6)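 Mice (6 per compound) dosed i.p.; 30 min later given bicuculline 1 mg/kg s.c. (freshly dissolved in 1 ml warmed 0.1 N HCl, made up with 0.9% NaCl), then observed 30 min; percentage anticonvulsion (animals protected) calculated. Dose-response runs used 10 animals per dose.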

[24] = system: Mus musculus; assay: Anticonvulsant activity in Swiss albino mouse assessed as protection against bicuculline-induced convulsion at 1.5 mmol/kg, ip […] measured for 30 mins; type: functional; in short: as §6
[25] = system: Mus musculus; assay: Anticonvulsant activity in Swiss albino mouse assessed as protection against bicuculline-induced convulsion at 0.75 mmol/kg, ip […] measured for 30 mins; type: functional; in short: as §6
[26] = system: Mus musculus; assay: Anticonvulsant activity in Swiss albino mouse assessed as protection against bicuculline-induced convulsion at 0.37 mmol/kg, ip […] measured for 30 mins; type: functional; in short: as §6
[27] = system: Mus musculus; assay: Anticonvulsant activity in ip dosed Swiss albino mouse assessed as protection against maximal electroshock-induced convulsion; type: functional; in short: as §4
[28] = Toxicity in ip dosed Swiss albino mouse assessed as sedative effect; type: organism-based; details: in vivo
[29] = species on record: Mus musculus; assay: Protective index, ratio of TD50 for Swiss albino mouse to ED50 for anticonvulsant activity in Swiss albino mouse; type: functional
In short: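 TD50 (median sedative dose) divided by ED50 (median effective dose), from dose-response curves at 10 mice per dose; 95% confidence limits given.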

[30] = Toxicity in Swiss albino mouse by Spearman-Karber method; type: organism-based; details: in vivo
In short: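 LD50 in mice was determined by the Spearman–Karber method, with doses chosen at equal logarithmic intervals. 95% confidence limits were reported.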

[31] = Therapeutic index, ratio of LD50 for Swiss albino mouse to ED50 for anticonvulsant activity in Swiss albino mouse; type: organism-based; details: in vivo, read-out: Ratio LD50/ED50
In short: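 TI was calculated as LD50/ED50. ED50 came from dose-response curves in 10 mice per dose. LD50 was determined by the Spearman–Karber method, with doses at equal logarithmic intervals.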

[32] = system: Mus musculus; assay: Neurotoxicity in Swiss albino mouse assessed as effect on motor activity at 3 mmol/kg, ip after 30 mins; type: toxicity, organism-based; details: in vivo, 0.5 h; in short: as §2
[33] = system: Mus musculus; assay: Hypnotic activity in Swiss albino mouse assessed as righting reflex at 3 mmol/kg, ip; type: ADME, organism-based; details: in vivo
[34] = Toxicity in Swiss albino mouse assessed as mortality at 3 mmol/kg, ip measured 7 to 11 mins before pentylenetetrazole challenge; type: organism-based; details: in vivo, read-out: Activity; in short: as §3
[35] = system: Mus musculus; assay: Neurotoxicity in Swiss albino mouse assessed as inability to climb up backwards in a glass tube within 30 seconds at 0.37 mmol/kg, ip measured after 15 and 25 mins by Chimney test; type: toxicity, organism-based; details: in vivo; in short: as §1
[36] = system: Mus musculus; assay: Anticonvulsant activity in Swiss albino mouse assessed as protection against pentylenetetrazole-induced convulsion at 0.37 mmol/kg, ip treated 30 mins before pentylenetetrazole measured for 30 mins
[37] = Toxicity in Swiss albino mouse assessed as mortality at 1.38 mmol/kg, sc; type: organism-based; details: in vivo, read-out: Activity
[38] = system: Mus musculus; assay: Anticonvulsant activity in Swiss albino mouse assessed as protection against pentylenetetrazole-induced convulsion at 1.38 mmol/kg, ip treated after 30 mins of pentylenetetrazole measured for 30 mins; type: functional
[39] = system: Mus musculus; assay: Neurotoxicity in Swiss albino mouse assessed as inability to climb up backwards in a glass tube within 30 seconds at 1.38 mmol/kg, ip measured after 15 and 25 mins by Chimney test; type: toxicity, organism-based; details: in vivo
In short: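 Chimney test: at 15 and 25 min after dosing, inability of mice to climb backwards up a glass tube (25 cm long, 3 cm inner diameter) within 30 s was scored as neurological deficit.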

## O=C1CCCN2C=CSC2=N1
[1]
  Activity: 0%
[2]
  Activity: 0%
[3]
  Activity: 0%
[4]
  Activity: 0%
[5]
  mortality: 33%

## O=C1CCCN2C=C(Br)SC2=N1
[1]
  Activity: 30%
[6]
  Activity: 0%
[7]
  Activity: 0%
[2]
  Activity: 80%
[8]
  Activity: 40%
[9]
  Activity: 10%
[3]
  Activity: 12%
[10]
  Activity: 13%
[11]
  Activity: 15%
[4]
  Activity: 30%
[12]
  Activity: 0%
[13]
  Activity: 0%
[5]
  mortality: 0%
[14]
  mortality: 0%
[15]
  mortality: 0%

## S=C1CCCN2C=CSC2=N1
[1]
  Activity: 0%
[6]
  Activity: 0%
[7]
  Activity: 0%
[2]
  Activity: 100%
[8]
  Activity: 30%
[9]
  Activity: 10%
[3]
  Activity: 11%
[10]
  Activity: 26%
[11]
  Activity: 30%
[4]
  Activity: 0%
[12]
  Activity: 0%
[13]
  Activity: 0%
[5]
  mortality: 50%
[14]
  mortality: 10%
[15]
  mortality: 0%

## O=C1CCCN2C(=N1)Sc1ccccc12
[1]
  Activity: 70%
[6]
  Activity: 0%
[7]
  Activity: 0%
[2]
  Activity: 0%
[3]
  Activity: 0%
[4]
  Activity: 0%
[5]
  mortality: 0%

## O=C1CCCN2C(=N1)Sc1cc(Cl)ccc12
[1]
  Activity: 50%
[6]
  Activity: 25%
[2]
  Activity: 25%
[8]
  Activity: 0%
[3]
  Activity: 33%
[10]
  Activity: 20%
[4]
  Activity: 0%
[12]
  Activity: 0%
[5]
  mortality: 0%
[14]
  mortality: 0%
[16]
  Activity: 100%
[17]
  Activity: 100%
[18]
  Activity: 33%
[19]
  Activity: 0%
[20]
  Activity: 0%
[21]
  Activity: 0%
[22]
  Activity: 20%
[23]
  Activity: 100%
[24]
  Activity: 66%
[25]
  Activity: 10%
[26]
  Activity: 10%
[27]
  ED50: 380 mg/kg
[28]
  TD50: 417 mg/kg
[29]
  Ratio TD50/ED50: 1.09
[30]
  LD50: 617 mg/kg
[31]
  selectivity ratio: 1.62
[32]
  Activity: 67%
[33]
  Activity: 20%
[34]
  mortality: 0%
[35]
  Activity: 0%
[36]
  Activity: 0%

## O=C1CCCN2C(=N1)Oc1ccc(Cl)cc12
[1]
  Activity: 67%
[6]
  Activity: 33%
[2]
  Activity: 50%
[8]
  Activity: 17%
[3]
  Activity: 50%
[10]
  Activity: 33%
[4]
  Activity: 0%
[12]
  Activity: 0%
[5]
  mortality: 0%
[14]
  mortality: 0%
[16]
  Activity: 100%
[17]
  Activity: 100%
[18]
  Activity: 70%
[19]
  Activity: 10%
[20]
  Activity: 0%
[21]
  Activity: 0%
[22]
  Activity: 40%
[23]
  Activity: 100%
[24]
  Activity: 50%
[25]
  Activity: 20%
[26]
  Activity: 0%
[27]
  ED50: 251 mg/kg
[28]
  TD50: 355 mg/kg
[29]
  Ratio TD50/ED50: 1.41
[30]
  LD50: 537 mg/kg
[31]
  selectivity ratio: 2.14
[32]
  Activity: 80%
[33]
  Activity: 17%
[34]
  mortality: 0%
[35]
  Activity: 0%
[36]
  Activity: 0%

## CCCC(CCC)C(=O)[O-].[Na+] [VALPROATE SODIUM]
[37]
  mortality: 0%
[38]
  Activity: 100%
[39]
  Activity: 100%
